Results from ChEMBL document CHEMBL1208758, “GPR109a agonists. Part 2: pyrazole-acids as agonists of the human orphan G-protein coupled receptor GPR109a” (Bioorg Med Chem Lett, 2010).

Columns and labels:
[1] = Volume of distribution at steady state in C57BL/6 mouse at 2 mg/kg, po and 1 mg/kg, iv; assay type: ADME, organism-based; conditions: in vivo, read-out: Vdss
Procedure, shortened: (§1)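 Pharmacokinetics in C57BL/6 mice: single dose 1 mg/kg iv or 2 mg/kg po.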

[2] = Plasma clearance in C57BL/6 mouse at 2 mg/kg, po and 1 mg/kg, iv; assay type: ADME, organism-based; procedure, shortened: as §1
[3] = Oral bioavailability in C57BL/6 mouse at 2 mg/kg; assay type: ADME, organism-based; conditions: in vivo; procedure, shortened: as §1
[4] = Half life in C57BL/6 mouse at 2 mg/kg, po and 1 mg/kg, iv; assay type: ADME, organism-based; conditions: in vivo; procedure, shortened: as §1
Mus musculus = test: Reduction in plasma free fatty acid level in C57BL/6 mouse at 10 mg/kg, ip after 15 mins; assay type: functional; parameters: scale not given: the % may be the effect or the level left; conditions: route intraperitoneal
Procedure, shortened: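 Male C57BL/6 mice, six per group, single 10 mpk ip dose; plasma free fatty acids measured 15 min after dosing and reported as percent reduction. Niacin given at 100 mpk ip as comparator.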

Row | Vd [1] [L/kg] | clearance [2] [mL/min/kg] | bioavailability [3] [%] | half-life [4] [h] | SMILES | Activity (Mus musculus) [%]
1 | 9.3 | 24 | 53 | – | O=C(O)c1n[nH]c2c1CC(c1cc(F)cc(F)c1F)C2 (centres undefined) | –
2 | 4.2 | 86 | 27 | 2.3 | Cn1nccc1C1Cc2[nH]nc(C(=O)O)c2C1 (centres undefined) | 41
3 | – | – | – | – | Fc1cc(F)c(F)c(C2Cc3[nH]nc(-c4nnn[nH]4)c3C2)c1 (centres undefined) | 21
